# Data taken from ChEMBL document CHEMBL1138222, “9-Benzylidene-naphtho[2,3-b]thiophen-4-ones as novel antimicrotubule agents-synthesis, antiproliferative activity, and inhibition of tubulin polymerization” (J Med Chem, 2006).
# Activity calls are given as the source filed them. No cut-off for these calls is given here.
# Experiments:
# Tubulin = Tubulin (Sus scrofa, UniProt P02554+P02550); assay: Inhibition of tubulin polymerization in porcine brain
# K562 = assay: Antiproliferative activity against human K562 cell line; format: functional, cell-based
# [1] = Cell cycle arrest in KB/HeLa cells by accumulation at G1 phase at 100 nM; format: functional, cell-based; details: Homo sapiens
# How it was run: (§1)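 Subconfluent KB/HeLa cells were treated with a concentration series for 24 h at 37 °C, then detached and fixed in 70% ethanol. DNA was stained with propidium iodide alongside RNase digestion and measured by flow cytometry. Phase fractions came from cell-cycle modelling software, and IC50 from nonlinear regression.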
# [2] = Cell cycle arrest in KB/HeLa cells by accumulation at G2/M phase at 0.3 nM; format: functional, cell-based; details: Homo sapiens; how it was run: as §1
# [3] = Cell cycle arrest in KB/HeLa cells by accumulation at G1 phase at 31.6 nM; format: functional, cell-based; details: Homo sapiens; how it was run: as §1
# [4] = Cell cycle arrest in KB/HeLa cells by accumulation at G1 phase at 316 nM; format: functional, cell-based; details: Homo sapiens; how it was run: as §1
# [5] = Cell cycle arrest in KB/HeLa cells by accumulation at G1 phase at 0.1 nM; format: functional, cell-based; details: Homo sapiens; how it was run: as §1
# [6] = Cell cycle arrest in KB/HeLa cells by accumulation at G2/M phase at 100 nM; format: functional, cell-based; details: Homo sapiens; how it was run: as §1
# [7] = Cell cycle arrest in KB/HeLa cells by accumulation at G2/M phase; format: functional, cell-based; details: Homo sapiens; how it was run: as §1
# [8] = Cell cycle arrest in KB/HeLa cells by accumulation at G2/M phase at 316 nM; format: functional, cell-based; details: Homo sapiens; how it was run: as §1
# [9] = Cell cycle arrest in KB/HeLa cells by accumulation at G2/M phase at 0.1 nM; format: functional, cell-based; details: Homo sapiens; how it was run: as §1
# [10] = Cell cycle arrest in KB/HeLa cells by accumulation at G2/M phase at 10 nM; format: functional, cell-based; details: Homo sapiens; how it was run: as §1
# [11] = Cell cycle arrest in KB/HeLa cells by accumulation at S phase at 10 nM; format: functional, cell-based; details: Homo sapiens; how it was run: as §1
# [12] = Cell cycle arrest in KB/HeLa cells by accumulation at G2/M phase at 31.6 nM; format: functional, cell-based; details: Homo sapiens; how it was run: as §1
# [13] = Cell cycle arrest in KB/HeLa cells by accumulation at G1 phase at 3.16 nM; format: functional, cell-based; details: Homo sapiens; how it was run: as §1
# [14] = Cell cycle arrest in KB/HeLa cells by accumulation at S phase at 100 nM; format: functional, cell-based; details: Homo sapiens; how it was run: as §1
# [15] = Cell cycle arrest in KB/HeLa cells by accumulation at G1 phase at 0.3 nM; format: functional, cell-based; details: Homo sapiens; how it was run: as §1
# [16] = Cell cycle arrest in KB/HeLa cells by accumulation at S phase at 316 nM; format: functional, cell-based; details: Homo sapiens; how it was run: as §1
# [17] = Cell cycle arrest in KB/HeLa cells by accumulation at S phase at 0.1 nM; format: functional, cell-based; details: Homo sapiens; how it was run: as §1
# [18] = Cell cycle arrest in KB/HeLa cells by accumulation at G1 phase at 10 nM; format: functional, cell-based; details: Homo sapiens; how it was run: as §1
# [19] = Cell cycle arrest in KB/HeLa cells by accumulation at S phase at 31.6 nM; format: functional, cell-based; details: Homo sapiens; how it was run: as §1
# [20] = Cell cycle arrest in KB/HeLa cells by accumulation at S phase at 3.16 nM; format: functional, cell-based; details: Homo sapiens; how it was run: as §1
# [21] = Cell cycle arrest in KB/HeLa cells by accumulation at G2/M phase at 1 nM; format: functional, cell-based; details: Homo sapiens; how it was run: as §1
# [22] = Cell cycle arrest in KB/HeLa cells by accumulation at G2/M phase at 3.16 nM; format: functional, cell-based; details: Homo sapiens
# [23] = Cell cycle arrest in KB/HeLa cells by accumulation at G1 phase at 1 nM; format: functional, cell-based; details: Homo sapiens; how it was run: as §1
# [24] = Cell cycle arrest in KB/HeLa cells by accumulation at S phase at 0.3 nM; format: functional, cell-based; details: Homo sapiens; how it was run: as §1
# [25] = Cell cycle arrest in KB/HeLa cells by accumulation at S phase at 1 nM; format: functional, cell-based; details: Homo sapiens; how it was run: as §1
# RKO [26] = assay: Antiproliferative activity against RKO cells with ectopic-induced p27kip1-expression by XTT assay after 48 hrs; format: functional, cell-based; details: Homo sapiens
# How it was run: (§2)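 RKO colon adenocarcinoma cells carry an ecdysone-inducible p27kip1 vector. On day 1 they were plated with 3 µM ponasterone A (induced, 2 × 10^4 cells/well) or without it (not induced, 6 × 10^3 cells/well) and held 24 h at 37 °C. Compound or DMSO control was then added for 48 h at 37 °C, followed by a standard XTT read-out.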
# [27] = Antiproliferative activity against KB/HeLa cells by XTT assay after 48 hrs; format: functional, cell-based; details: Homo sapiens
# How it was run: (§3)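 Tumour cell lines were seeded at 1 × 10^3 to 8 × 10^4 cells/well for logarithmic growth and exposed to a concentration series for 48 h. Proliferation was read as cellular metabolic activity by XTT. IC50 came from dose-response curves by nonlinear regression, with at least two replicates.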
# RKO [28] = assay: Antiproliferative activity against RKO cells by XTT assay after 48 hrs; format: functional, cell-based; details: Homo sapiens; how it was run: as §2
# L1210 [29] = assay: Antiproliferative activity against L1210 cells by XTT assay after 48 hrs; format: functional, cell-based; details: Mus musculus, L1210, 48 h; how it was run: as §3
# Tubulin (Homo sapiens) [30] = target: T1, Tubulin (Homo sapiens) (UniProt P68371+Q9H4B7+P0DPH7+P68366+Q13509+Q71U36+P04350+Q3ZCM7+P07437+P68363+Q9BQE3+Q6PEY2+Q13885+Q9BVA1+Q9BUF5); assay: Displacement of [3H]paclitaxel from tubulin by SPA assay; format: protein-complex assay
# P388 [31] = assay: Antiproliferative activity against P388 ADR cells by XTT assay after 48 hrs; format: functional, cell-based; details: Mus musculus, P388, 48 h; how it was run: as §3
# L1210 [32] = assay: Antiproliferative activity against L1210 VCR cells by XTT assay after 48 hrs; format: functional, cell-based; details: Mus musculus, L1210, 48 h; how it was run: as §3
# P388 [33] = assay: Antiproliferative activity against P388 cells by XTT assay after 48 hrs; format: functional, cell-based; details: Mus musculus, P388, 48 h; how it was run: as §3
# NCI-H460 = assay: Antiproliferative activity against NCI-H460 cells by XTT assay after 48 hrs; format: functional, cell-based; details: Homo sapiens, NCI-H460, 48 h; how it was run: as §3
# MDR = assay: Antiproliferative activity against LT12 MDR cells by XTT assay after 48 hrs; format: functional, cell-based; details: Rattus norvegicus; how it was run: as §3
# cells = details: Rattus norvegicus, LT12, 48 h
# SF-268 = assay: Antiproliferative activity against SF268 cells by XTT assay after 48 hrs; format: functional, cell-based; details: Homo sapiens, SF-268, 48 h; how it was run: as §3
# SK-OV-3 = assay: Antiproliferative activity against SKOV3 cells by XTT assay after 48 hrs; format: functional, cell-based; details: Homo sapiens, SK-OV-3, 48 h; how it was run: as §3
# Tubulin (Homo sapiens) [34] = target: T1, Tubulin (Homo sapiens); assay: Displacement of [3H]colchicine from tubulin by SPA assay; format: protein-complex assay
compound,measurement,setting,value
O=C1c2ccccc2/C(=C/c2ccccc2)c2sccc21,IC50,Tubulin,6200 nM
same,IC50,K562,330 nM
COc1ccc(/C=C2/c3ccccc3C(=O)c3ccsc32)cc1OC,IC50,K562,320 nM
COc1ccc(C(=O)Oc2c3ccccc3cc3sccc23)cc1,IC50,Tubulin,> 10000 nM
same,IC50,K562,> 90000 nM
O=[N+]([O-])c1ccc(COc2c3ccccc3cc3sccc23)cc1,IC50,K562,3130 nM
CC[C@]1(O)C[C@H]2CN(CCc3c([nH]c4ccccc34)[C@@](C(=O)OC)(c3cc4c(cc3OC)N(C=O)[C@H]3[C@@](O)(C(=O)OC)[C@H](OC(C)=O)[C@]5(CC)C=CCN6CC[C@]43[C@@H]65)C2)C1 [VINCRISTINE],Activity,[1],0.2%
same,Activity,[2],11.7%
same,Activity,[3],1%
same,Activity,[4],0.2%
same,Activity,[5],61.2%
same,Activity,[6],95.1%
same,EC50,[7],2.4 nM
same,Activity,[8],93.8%
same,Activity,[9],11.1%
same,Activity,[10],86.7%
same,Activity,[11],13.1%
same,Activity,[12],92.6%
same,Activity,[13],6.5%
same,Activity,[14],4.8%
same,Activity,[15],64.5%
same,Activity,[16],5.9%
same,Activity,[17],27.7%
same,Activity,[18],0.5%
same,Activity,[19],7.2%
same,Activity,[20],26%
same,Activity,[21],17.2%
same,Activity,[22],65.8%
same,Activity,[23],53.7%
same,Activity,[24],24%
same,Activity,[25],28.3%
COc1ccc(/C=C2/c3ccccc3C(=O)c3ccsc32)cc1,IC50,Tubulin,3300 nM
same,IC50,K562,440 nM
O=C1c2ccccc2Cc2sccc21,IC50,K562,7000 nM
COc1cc2c(c(OC)c1OC)-c1ccc(OC)c(=O)cc1[C@@H](NC(C)=O)CC2 [COLCHICINE],Activity,[1],0.3%
same,Activity,[2],10.1%
same,Activity,[3],0.5%
same,IC50,RKO [26],> 10000 nM
same,Activity,[4],0.3%
same,IC50,[27],30 nM
same,Activity,[6],94.7%
same,EC50,[7],14 nM
same,Activity,[8],94.5%
same,Activity,[10],32.1%
same,Activity,[11],35.7%
same,Activity,[12],87.6%
same,Activity,[13],64.3%
same,Activity,[14],5.1%
same,Activity,[15],63.3%
same,Activity,[16],5.2%
same,Activity,[18],32.2%
same,Activity,[19],11.9%
same,Activity,[20],25.1%
same,Activity,[21],10%
same,Activity,[23],64.7%
same,Activity,[24],26.6%
same,Activity,[25],25.4%
O=C1c2ccccc2/C(=C/c2ccc(O)c(O)c2)c2sccc21,IC50,K562,270 nM
c1ccc(COc2c3ccccc3cc3sccc23)cc1,IC50,K562,2380 nM
COc1ccc(/C=C2/c3ccccc3C(=O)c3ccsc32)c(OC)c1O,IC50,RKO [26],> 9000 nM
same,IC50,[27],190 nM
same,IC50,RKO [28],40 nM
same,IC50,L1210 [29],130 nM
same,IC50,Tubulin,500 nM
same,Activity,Tubulin (Homo sapiens) [30],inactive
same,IC50,P388 [31],160 nM
same,IC50,K562,80 nM
same,IC50,L1210 [32],170 nM
same,IC50,P388 [33],140 nM
same,IC50,NCI-H460,280 nM
same,IC50,MDR,190 nM
same,IC50,cells,180 nM
same,IC50,SF-268,50 nM
same,IC50,SK-OV-3,40 nM
same,Activity,Tubulin (Homo sapiens) [34],0.29 µM
O=C1c2ccccc2/C(=C/c2cc(Cl)cc(Cl)c2)c2sccc21,IC50,K562,420 nM
Cn1cc(/C=C2/c3ccccc3C(=O)c3ccsc32)c2ccccc21,IC50,K562,250 nM
O=C1c2ccccc2/C(=C/c2cccs2)c2sccc21,IC50,Tubulin,1340 nM
same,IC50,K562,390 nM
COc1ccc(CCC(=O)Oc2c3ccccc3cc3sccc23)cc1,IC50,K562,> 90000 nM
COc1ccc(/C=C2/c3ccccc3C(=O)c3ccsc32)c(O)c1,IC50,Tubulin,770 nM
same,IC50,K562,230 nM
